From ChEMBL document CHEMBL3588809, “Antioxidant and Anti-Inflammatory Phenolic Glycosides from Clematis tashiroi” (J Nat Prod, 2015)
The source made the active and inactive calls. No cut-off for these calls is given here.

Assays:
[1] = Antioxidant activity assessed as DPPH free radical scavenging activity at 100 ug/ml incubated for 30 mins by ELISA method; type: physicochemical; settings: 0.5 h
Method in brief: (§1)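 Sample (120 μL, 10−100 μg/mL) mixed with 30 μL of 0.75 mM DPPH in methanol, shaken in the dark at room temperature for 30 min, absorbance read at 517 nm on a plate reader. Methanol negative control, α-tocopherol (10−40 μg/mL) positive control. ED50 taken as concentration scavenging 50% of DPPH radicals.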

RAW264.7 [2] = test: Anti-inflammatory activity in mouse RAW264.7 cells assessed as inhibition of LPS-induced nitric oxide production at 20 ug/ml incubated for 24 hrs by Griess reagent based assay; type: functional, cell-based
Method in brief: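 RAW 264.7 macrophages grown in DMEM with 5% heat-inactivated fetal calf serum at 37 °C, 5% CO2. Cells seeded at 2 × 10^5/well, treated with compound (DMSO stock diluted in PBS) together with LPS 1000 ng/mL for 24 h. Medium nitrite read with Griess reagent at 550 nm against NaNO2 standard curve; LPS-only NO set as 100%; triplicate; quercetin positive control.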

[3] = Antioxidant activity assessed as DPPH free radical scavenging activity incubated for 30 mins by ELISA method; type: physicochemical; settings: 0.5 h; read-out: ED50 (the source's name); method in brief: as §1
RAW264.7 [4] = test: Anti-inflammatory activity in mouse RAW264.7 cells assessed as inhibition of LPS-induced nitric oxide production incubated for 24 hrs by Griess reagent based assay; type: functional, cell-based; settings: RAW264.7, 24 h
Method in brief: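 RAW 264.7 macrophages grown in DMEM with 5% heat-inactivated FCS at 37 °C, 5% CO2; plated at 2 × 10^5 cells/well and stimulated with LPS (1000 ng/mL) concurrently with test agents (DMSO stocks diluted in PBS) for 24 h. Nitrite in medium measured with Griess reagent at 550 nm against NaNO2 standard curve; LPS-only set as 100%; triplicates; IC50 reported.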

SMILES	Activity [1] [%]	EC50 [3] [µM]	inhibition (RAW264.7 [2])	IC50 (RAW264.7 [4]) [µM]
O=C(/C=C/c1ccc(O)c(O)c1)OC[C@H]1O[C@@H](Oc2ccc(/C=C/C(=O)O[C@@H]3O[C@H](CO)[C@@H](O)[C@H](O)[C@H]3O)cc2O)[C@H](O)[C@@H](O)[C@@H]1O	99.8	13.3	inactive	
COc1cc(/C=C/C(=O)OC[C@H]2O[C@@H](Oc3ccc(/C=C/C(=O)O[C@@H]4O[C@H](CO)[C@@H](O)[C@H](O)[C@H]4O)cc3O)[C@H](O)[C@@H](O)[C@@H]2O)ccc1O	74.8	87	inactive	
O=C(/C=C/c1ccc(O[C@@H]2O[C@H](COC(=O)/C=C/c3ccc(O)c(O)c3)[C@@H](O)[C@H](O)[C@H]2O)c(O)c1)OC[C@H]1O[C@@H](Oc2cc(/C=C/c3ccc(O)c(O)c3)oc(=O)c2)[C@H](O)[C@@H](O)[C@@H]1O	98.8	17	inactive	
O=C(/C=C/c1ccc(O)cc1)OC[C@H]1O[C@@H](Oc2ccc(/C=C/C(=O)O[C@@H]3O[C@H](CO)[C@@H](O)[C@H](O)[C@H]3O)cc2O)[C@H](O)[C@@H](O)[C@@H]1O	7.8		inactive	
Cc1c(C)c2c(c(C)c1O)CCC(C)(CCCC(C)CCCC(C)CCCC(C)C)O2 (racemic) [alpha-TOCHOPHEROL]		27.8		
O=C(/C=C/c1ccc(O)cc1)OC[C@H]1O[C@@H](Oc2cc(/C=C/C(=O)O[C@@H]3O[C@H](CO)[C@@H](O)[C@H](O)[C@H]3O)ccc2O)[C@H](O)[C@@H](O)[C@@H]1O	32.2		inactive	
O=C(/C=C/c1ccc(O)c(O)c1)OC[C@H]1O[C@@H](Oc2cc(/C=C/C(=O)O[C@@H]3O[C@H](CO)[C@@H](O)[C@H](O)[C@H]3O)ccc2O)[C@H](O)[C@@H](O)[C@@H]1O	99.4	39.9	inactive	
O=c1c(O)c(-c2ccc(O)c(O)c2)oc2cc(O)cc(O)c12 [QUERCETIN]				1.8
O=C(/C=C/c1ccc(O)c(O)c1)OC[C@H]1O[C@@H](Oc2cc(/C=C/c3ccc(O)c(O)c3)oc(=O)c2)[C@H](O)[C@@H](O)[C@@H]1O	99	13		14.9

Further lines, with some results ahead:

Activity [1] [%]	EC50 [3] [µM]	SMILES	inhibition (RAW264.7 [2])	IC50 (RAW264.7 [4]) [µM]
5		O=C(/C=C/c1ccc(O)cc1)OC[C@H]1OC(O)[C@H](O)[C@@H](O)[C@@H]1O (some centres undefined)	inactive	
91.2	175	O=C(O)/C=C/c1ccc(O[C@@H]2O[C@H](CO)[C@@H](O)[C@H](O)[C@H]2O)c(O)c1	inactive	
99.3	29.1	O=C(/C=C/c1ccc(O)c(O)c1)O[C@@H]1O[C@H](CO)[C@@H](O)[C@H](O)[C@H]1O	inactive	
9.8		O=C(/C=C/c1ccc(O)c(O)c1)OC[C@H]1OC(O)[C@H](O)[C@@H](O)[C@@H]1O (some centres undefined)	inactive	
99.7	47	O=C(/C=C/c1ccc(O)c(O)c1)OC[C@H]1O[C@@H](Oc2ccc(/C=C/C(=O)O[C@@H]3O[C@H](CO)[C@@H](O)[C@H](O)[C@H]3O)cc2)[C@H](O)[C@@H](O)[C@@H]1O	inactive	
